# Data published in ChEMBL document CHEMBL5532751, “Identification of chalcone analogues as anti-inflammatory agents through the regulation of NF-κB and JNK activation” (RSC Med Chem, 2024).
# The source made the active and inactive calls. The calls are words filed in the database; no cut-off is given here.
# What was measured:
# [1] = system: RAW264.7; assay: Antiinflammatory activity in LPS-induced mouse RAW264.7 cells assessed as inhibition of NO production at 20 uM preincubated for 2 hrs followed by LPS stimulation for 24 hrs by Griess reagent based assay; format: functional, cell-based; conditions: time 26.0 hrs
# Procedure, shortened: (§1)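 Cells at 100 000 per well, grown 36 h in DMEM with 10% heat-inactivated FBS at 37 °C, 5% CO2. Pretreated 2 h with compound (20 μM in the screen), then LPS 1 μg mL−1 for 24 h. Supernatant mixed with Griess reagent, absorbance read at 540 nm, nitrite read from a sodium nitrite standard curve. Expressed as % of LPS control; ≥3 independent experiments, each in triplicate.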
# [2] = system: RAW264.7; assay: Antiinflammatory activity in LPS-induced mouse RAW264.7 cells assessed as inhibition of PGE2 production preincubated for 2 hrs followed by LPS stimulation for 24 hrs by ELISA method; format: functional, cell-based
# [3] = system: RAW264.7; assay: Antiinflammatory activity in LPS-induced mouse RAW264.7 cells assessed as inhibition of IL-1beta release preincubated for 2 hrs followed by LPS stimulation for 24 hrs by ELISA method; format: functional, cell-based; conditions: for Activity: dose 2.5-40 µM, time 26.0 hrs
# Procedure, shortened: (§2)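 RAW264.7 macrophages pretreated 2 h with compound at 2.5, 5, 10, 20 and 40 μM, then LPS 1 μg mL−1 for 24 h. Cytokine in supernatant measured with commercial ELISA kits per the manufacturers' protocols. IC50 derived from the dose series. Mean ± SD.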
# [4] = system: RAW264.7; assay: Cytotoxicity against mouse RAW264.7 cells assessed as cell survival at 20 uM incubated for 4 hrs by CCK-8 method; format: toxicity, cell-based; conditions: raw264.7, 4 h
# Procedure, shortened: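 RAW 264.7 cells seeded at 20 000 per well, grown 24 h at 37 °C, exposed to compound for 4 h. CCK-8 (WST-8) reagent then added for 50 min at 37 °C, absorbance read at 450 nm. Survival = (test − blank)/(untreated medium control − blank) × 100%, blank being medium without cells.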
# [5] = system: RAW264.7; assay: Antiinflammatory activity in LPS-induced mouse RAW264.7 cells assessed as downregulation of COX-2 mRNA expression level preincubated for 2 hrs followed by LPS stimulation for 6 hrs by RT-qPCR analysis; format: functional, cell-based; conditions: dose 5-20 µM, time 8.0 hrs
# Procedure, shortened: (§3)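 RAW264.7 cells pretreated 2 h with compound at 5, 10 or 20 μM or vehicle, then LPS 1 μg mL−1 for 6 h. Total RNA extracted and target mRNAs quantified by RT-qPCR, normalized to β-actin mRNA. Mean ± SD of three independent experiments.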
# [6] = system: RAW264.7; assay: Antiinflammatory activity in LPS-induced mouse RAW264.7 cells assessed as inhibition of TNF-alpha release preincubated for 2 hrs followed by LPS stimulation for 24 hrs by ELISA method; format: functional, cell-based; conditions: for Activity: dose 2.5-40 µM, time 26.0 hrs; procedure, shortened: as §2
# [7] = system: RAW264.7; assay: Antiinflammatory activity in LPS-induced mouse RAW264.7 cells assessed as inhibition of iNOS activity preincubated for 2 hrs followed by LPS stimulation for 24 hrs by ELISA method; format: functional, cell-based
# [8] = system: RAW264.7; assay: Antiinflammatory activity in LPS-induced mouse RAW264.7 cells assessed as reduction in NO production at 20 uM preincubated for 2 hrs followed by LPS stimulation for 24 hrs by Griess reagent based assay; format: functional, cell-based; conditions: time 26.0 hrs; procedure, shortened: as §1
# [9] = system: RAW264.7; assay: Antiinflammatory activity in LPS-induced mouse RAW264.7 cells assessed as decrease in COX-2 protein level at 10 to 40 uM preincubated for 2 hrs followed by LPS stimulation for 24 hrs by Western blot analysis; format: functional, cell-based; conditions: dose 10-40 µM, time 26.0 hrs
# Procedure, shortened: (§4)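 RAW264.7 cells given compound at 10, 20 or 40 μM, then LPS (1 μg mL−1). Lysis in 1% Triton X-100 buffer with phosphatase and protease inhibitors, 30 min on ice. Protein quantified by BCA, run on 10% SDS-PAGE, transferred to PVDF. Primary antibody overnight at 4 °C, HRP secondary 2 h at room temperature, ECL detection. β-Actin as loading control. Mean ± SD, n = 3.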
# [10] = system: RAW264.7; assay: Antiinflammatory activity in LPS-induced mouse RAW264.7 cells assessed as inhibition of NO production preincubated for 2 hrs followed by LPS stimulation for 24 hrs by Griess reagent based assay; format: functional, cell-based; procedure, shortened: as §1
# [11] = system: RAW264.7; assay: Inhibition of JNK signaling activation in LPS-induced mouse RAW264.7 cells assessed as downregulation of JNK phosphorylation preincubated for 2 hrs followed by LPS addition for 2 hrs by Western blot analysis; format: cell-based; conditions: dose 10-40 µM, time 4.0 hrs
# Procedure, shortened: (§5)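 RAW264.7 macrophages pretreated 2 h with vehicle (DMSO) or compound at 10, 20 or 40 μM, then LPS 1 μg mL−1 for 2 h. p-p65 and p-JNK detected by Western blot, normalized to β-actin and to total p65 or JNK. Optical density expressed as % of control; mean ± SEM of at least three independent experiments.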
# [12] = system: RAW264.7; assay: Antiinflammatory activity in LPS-induced mouse RAW264.7 cells assessed as downregulation of iNOS mRNA expression level preincubated for 2 hrs followed by LPS stimulation for 6 hrs by RT-qPCR analysis; format: functional, cell-based; conditions: dose 5-20 µM, time 8.0 hrs; procedure, shortened: as §3
# [13] = system: RAW264.7; assay: Inhibition of NF-kB signaling activation in LPS-induced mouse RAW264.7 cells assessed as downregulation of p65 phosphorylation preincubated for 2 hrs followed by LPS addition for 2 hrs by Western blot analysis; format: cell-based; conditions: dose 10-40 µM, time 4.0 hrs; procedure, shortened: as §5
# [14] = system: RAW264.7; assay: Antiinflammatory activity in LPS-induced mouse RAW264.7 cells assessed as decrease in iNOS protein level at 10 to 40 uM preincubated for 2 hrs followed by LPS stimulation for 24 hrs by Western blot analysis; format: functional, cell-based; conditions: dose 10-40 µM, time 26.0 hrs; procedure, shortened: as §4
# [15] = system: RAW264.7; assay: Inhibition of ROS production in LPS-induced mouse RAW264.7 cells preincubated for 2 hrs followed by LPS stimulation for 24 hrs by Real-time single cell multi-mode analyzer; format: functional, cell-based; conditions: dose 10-40 µM, time 26.0 hrs
# Procedure, shortened: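 Cells on confocal dishes at 100 000 per well for 36 h, pretreated 2 h with compound at 10, 20 or 40 μM, then LPS 1 μg mL−1 for 24 h. Loaded with 50 μM H2DCFDA in PBS for 30 min in the dark. ROS read per cell on a real-time single-cell multi-mode analyzer. Mean ± SD.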
# [16] = system: RAW264.7; assay: Antiinflammatory activity in LPS-induced mouse RAW264.7 cells assessed as inhibition of IL-6 release preincubated for 2 hrs followed by LPS stimulation for 24 hrs by ELISA method; format: functional, cell-based; conditions: for Activity: dose 2.5-40 µM, time 26.0 hrs; procedure, shortened: as §2
# [17] = system: RAW264.7; assay: Antiinflammatory activity in LPS-induced mouse RAW264.7 cells assessed as downregulation of IL-1beta mRNA expression level preincubated for 2 hrs followed by LPS stimulation for 6 hrs by RT-qPCR analysis; format: functional, cell-based; conditions: dose 5-20 µM, time 8.0 hrs; procedure, shortened: as §3
# [18] = system: RAW264.7; assay: Antiinflammatory activity in LPS-induced mouse RAW264.7 cells assessed as downregulation of IL-6 mRNA expression level preincubated for 2 hrs followed by LPS stimulation for 6 hrs by RT-qPCR analysis; format: functional, cell-based; conditions: dose 5-20 µM, time 8.0 hrs; procedure, shortened: as §3
# [19] = system: RAW264.7; assay: Antiinflammatory activity in LPS-induced mouse RAW264.7 cells assessed as downregulation of TNF-alpha mRNA expression level preincubated for 2 hrs followed by LPS stimulation for 6 hrs by RT-qPCR analysis; format: functional, cell-based; conditions: dose 5-20 µM, time 8.0 hrs; procedure, shortened: as §3
IC50 [2],IC50 [3],IC50 [6],IC50 [7],IC50 [16],SMILES,Activity [1],Activity [3],Activity [4],Activity [5],Activity [6],Activity [9],inhibition [11],Activity [12],inhibition [13],Activity [14],Activity [16],Activity [17],Activity [18],Activity [19],also measured
,,,,,COc1cc(CCC(=O)c2ccc(F)c(C)c2)cc(OC)c1OC,inactive,,,,,,,,,,,,,,
,,,,,COc1ccc(C(=O)CCc2ccc(OC)c(OC)c2)cc1,inactive,,,,,,,,,,,,,,
9.5 µM,10 µM,7.1 µM,11.9 µM,8.4 µM,COc1ccc(/C=C/C(=O)c2cc(OC)c(OC)c(OC)c2)cc1OC,,Dose-Dependent Effect,Non-Toxic,Dose-Dependent Effect,Dose-Dependent Effect,Active,Dose-Dependent Effect,Dose-Dependent Effect,Dose-Dependent Effect,Active,Dose-Dependent Effect,Dose-Dependent Effect,Dose-Dependent Effect,Dose-Dependent Effect,"Activity [8]: Active; IC50 [10]: 7.6 µM; Activity ([10]; dose 2.5-40 µM, time 26.0 hrs): Dose-Dependent Effect; inhibition [15]: Dose-Dependent Effect"
,,,,,COc1ccc(CCC(=O)c2ccc(O)cc2)c(OC)c1,,,,,,,,,,,,,,,inhibition [1]: inactive
4 µM,12.3 µM,7.9 µM,4.6 µM,2.1 µM,COc1ccc(C(=O)/C=C/c2cc(OC)c(OC)c(OC)c2)cc1OC,,Dose-Dependent Effect,Non-Toxic,Dose-Dependent Effect,Dose-Dependent Effect,Active,Dose-Dependent Effect,Dose-Dependent Effect,Dose-Dependent Effect,Active,Dose-Dependent Effect,Dose-Dependent Effect,Dose-Dependent Effect,Dose-Dependent Effect,
